According to ChEMBL document CHEMBL2429739, “Double-targeting using a TrkC ligand conjugated to dipyrrometheneboron difluoride (BODIPY) based photodynamic therapy (PDT) agent” (J Med Chem, 2013):
pIC50: −log10 of the molar value. The source made the active and inactive calls. The rule behind the calls is not given here.

What was measured:
NIH3T3 [1] = experiment: Cellular uptake in mouse NIH/3T3 cells expressing TrkC at 0.5 uM after 2 hrs by confocal microscopy; type: ADME, cell-based; details: nih3t3, 2 h
Procedure, shortened: (§1)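 TrkC-transfected or wild-type NIH3T3 cells exposed to agent at 0.5 μM in supernatant for 2 h. Cells washed three times with PBS, then imaged live by confocal microscopy. Intracellular fluorescence intensity was quantified over 100 cells.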

NIH3T3 [2] = experiment: Cytotoxicity against mouse NIH/3T3 cells expressing TrkC assessed as cell viability incubated for 2 hrs followed by 7.3 J/cm'2 halogen light irradiation measured after 24 hrs by MTT assay; type: functional, cell-based; details: for pIC50: NIH3T3, light or radiation study
Procedure, shortened: (§2)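 Cells seeded overnight at about 10,000/well (NIH3T3-TrkC) or 7000/well (NIH3T3-WT, SY5Y). Agent applied at 0.02–2 μM final in protein-free PFHM-II medium (<0.001% DMSO) for 2 h. Cells washed and given fresh medium, then irradiated with >480 nm halogen light at 12.2 mW/cm2 (7.3 J/cm2, 10 min). After 24 h, MTT added for 3.5 h; OD read at 570 nm. % dead = 100 − (OD treated/OD control)×100; three runs.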

NIH3T3 [3] = experiment: Cytotoxicity against mouse NIH/3T3 cells expressing TrkC assessed as cell viability incubated for 2 hrs followed by 7.3 J/cm'2 halogen light irradiation measured after 24 hrs by MTT assay in presence of 3.5 nM of NT3; type: functional, cell-based
Procedure, shortened: (§3)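 NIH3T3-TrkC cells treated for 2 h with agent (0.02–2 μM) together with a constant 20 μM IY-IY or 3.5 nM NT-3 competitor. Cells washed, then irradiated at >480 nm, 12.2 mW/cm2, 7.3 J/cm2. After 24 h, viability read by MTT (OD 570 nm) and expressed as % dead cells; three runs.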

[4] = Cellular uptake in lysosome of mouse NIH/3T3 cells expressing TrkC at 1 uM after 12 hrs by confocal microscopy; type: ADME, cell-based; details: nih3t3, 12 h
Procedure, shortened: (§4)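 NIH3T3-TrkC cells (grown in DMEM/F12 with G418 and 10% newborn calf serum) incubated with agent at 1 μM for 12 h at 37 °C, then PBS-washed. Co-stained with LysoTracker Red 500 nM for 30 min at 37 °C, or with MitoTracker Deep Red / ER-Tracker Blue-White at 100 nm for 15 min. Washed again, then live cells imaged by multiphoton confocal Z-stacks in 0.5 μm steps.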

[5] = Cytotoxicity against human SH-SY5Y cells expressing TrkC assessed as cell viability after 2 hrs followed by 7.3 J/cm'2 halogen light irradiation measured after 24 hrs by MTT assay; type: functional, cell-based; details: light or radiation study; procedure, shortened: as §2
NIH3T3 [6] = experiment: Cytotoxicity against wild type mouse NIH/3T3 cells assessed as cell viability after 2 hrs followed by 7.3 J/cm'2 halogen light irradiation measured after 24 hrs by MTT assay; type: cell-based; details: nih3t3, 24 h; procedure, shortened: as §2
NIH3T3 [7] = experiment: Cellular uptake in wild type mouse NIH/3T3 cells at 0.5 uM after 2 hrs by confocal microscopy; type: ADME, cell-based; details: nih3t3, 2 h; procedure, shortened: as §1
[8] = Cellular uptake in mitochondria of mouse NIH/3T3 cells expressing TrkC at 1 uM after 12 hrs by confocal microscopy; type: ADME; details: nih3t3, 12 h; procedure, shortened: as §4
NIH3T3 [9] = experiment: Cytotoxicity against mouse NIH/3T3 cells expressing TrkC assessed as cell viability incubated for 2 hrs followed by 7.3 J/cm'2 halogen light irradiation measured after 24 hrs by MTT assay in presence of 20 uM of IY-IY; type: functional, cell-based; procedure, shortened: as §3
NIH3T3 [10] = experiment: Dark cytotoxicity against mouse NIH/3T3 cells expressing TrkC assessed as cell viability by MTT assay; type: cell-based
Procedure, shortened: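 NIH3T3-TrkC cells given the same 2 h agent treatment and wash as in the light assay, but kept without illumination. Viability measured by MTT; three runs.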

Mus musculus = experiment: Toxicity in mouse under dark condition at 100 mg/kg after 12 days; type: organism-based; design: dose 100 mg/kg; details: in vivo, 288 h
[11] = Cellular uptake in endoplasmic reticulum of mouse NIH/3T3 cells expressing TrkC at 1 uM after 12 hrs by confocal microscopy; type: ADME, cell-based; details: nih3t3, 12 h; procedure, shortened: as §4

Row | Drug uptake (NIH3T3 [1]) | Drug uptake [4] | Drug uptake (NIH3T3 [7]) | Drug uptake [8] | Drug uptake [11] | SMILES | pIC50 (NIH3T3 [2]) | Activity (NIH3T3 [3]) | pIC50 [5] | Activity (NIH3T3 [6]) | Activity (NIH3T3 [9]) | Activity (NIH3T3 [10]) | Activity (Mus musculus) | Activity (NIH3T3 [2])
1 | Not Active |  |  |  |  | CC[C@H](C)[C@@H](C(=O)N1CCN(c2nc(NCCOCCOCCOCc3cn(CCCC4=C5C(C)=C(I)C(C)=[N+]5[B-](F)(F)n5c(C)c(I)c(C)c54)nn3)nc(N3CCN(C(=O)[C@H]([C@@H](C)CC)n4cc([C@@H](N)Cc5ccc(O)cc5)nn4)CC3)n2)CC1)n1cc([C@@H](N)Cc2ccc(O)cc2)nn1 | < 5.70 |  |  |  |  |  |  | 
2 | Active | Active | Not Active | Not Active | Not Active | CC[C@H](C)[C@H](N)c1cn([C@@H](Cc2ccc(O)cc2)C(=O)N2CCN(c3nc(NCCOCCOCCOCc4cn(CCCC5=C6C(C)=C(I)C(C)=[N+]6[B-](F)(F)n6c(C)c(I)c(C)c65)nn4)nc(N4CCN(C(=O)[C@H](Cc5ccc(O)cc5)n5cc([C@@H](N)[C@@H](C)CC)nn5)CC4)n3)CC2)nn1 | 6.46 | Active | 6.82 | Active | Active | Non-toxic | Non-toxic | Dose-dependent effect
